Numbering of substitutions follows the chain as printed. Numbers in names are those of the source.
Legend:
[1] = system: E. coli strain JM109; assay: Arsenite resistance assay; format: cell-based, Escherichia coli
[2] = molecular target: K16Q ThArsA; assay: Photoaffinity labelling with increasing 8-azido[γ-32P]ATP; format: binding; details: read-out: apparent Kd
[3] = molecular target: ThArsA; assay: as above; format: binding; details: read-out: apparent Kd
[4] = molecular target: wild-type ArsA (Escherichia coli, UniProt P08690); details: read-out: Km for ATP
[5] = system: ThArsA; format: biochemical; details: read-out: Km for ATP
[6] = ATPase activity, NADH-coupled assay; format: biochemical, Escherichia coli; details: for ATPase activity relative to wild type: % of wild-type activity
[7] = Sb; format: binding, Escherichia coli; details: 10 μM ArsA, 2 mM ATPγS, 2.5 mM MgCl2; Sb(III) per ArsA
Procedure, shortened: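 Purified ArsA buffer-exchanged into 50 mM MOPS-KOH pH 7.5. Incubated 1 h on ice with 2 mM ATPγS, 2.5 mM MgCl2 and a range of potassium antimonyl tartrate concentrations. Unbound metalloid removed on a spin gel-filtration column in the same buffer. Eluate diluted in 2% HNO3 and antimony measured by ICP-MS against an antimony standard. Binding expressed as a function of Sb(III) concentration.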

Chain of wild-type ArsA (P08690 whole entry): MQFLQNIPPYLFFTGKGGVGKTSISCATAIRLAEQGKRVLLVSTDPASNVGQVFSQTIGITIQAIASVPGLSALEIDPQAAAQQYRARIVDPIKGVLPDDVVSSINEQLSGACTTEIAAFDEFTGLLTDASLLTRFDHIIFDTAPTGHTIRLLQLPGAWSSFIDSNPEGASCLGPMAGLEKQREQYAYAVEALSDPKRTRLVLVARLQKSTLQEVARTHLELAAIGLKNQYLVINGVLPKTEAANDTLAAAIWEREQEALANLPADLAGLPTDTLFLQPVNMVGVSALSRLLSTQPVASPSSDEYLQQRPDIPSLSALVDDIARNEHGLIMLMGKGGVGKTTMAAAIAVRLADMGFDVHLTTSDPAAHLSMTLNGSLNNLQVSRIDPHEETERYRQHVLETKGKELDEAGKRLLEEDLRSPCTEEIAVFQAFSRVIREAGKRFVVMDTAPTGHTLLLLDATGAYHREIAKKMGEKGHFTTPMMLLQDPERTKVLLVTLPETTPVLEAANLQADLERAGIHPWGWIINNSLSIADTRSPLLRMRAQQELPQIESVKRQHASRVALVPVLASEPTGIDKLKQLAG

Molecule: O=[As][O-].[Na+] [sodium arsenite]
- sodium arsenite concentration in which cells could grow ([1]; cells expressing wild-type arsA and arsB genes): 5 mM
- sodium arsenite concentration at which cells were sensitive ([1]; cells without an ars operon): 1 mM

Molecule: [N-]=[N+]=Nc1nc2c(N)ncnc2n1[C@@H]1O[C@H](COP(=O)(O)OP(=O)(O)OP(=O)(O)O)[C@@H](O)[C@H]1O [8-azido[γ-32P]ATP, 8-azidoadenosine 5'-[γ-32P]triphosphate]
- Kd [2]: 55 µM
- Kd [3]: 50 µM

Molecule: Nc1ncnc2c1ncn2[C@@H]1O[C@H](COP(=O)(O)OP(=O)(O)OP(=O)(O)O)[C@@H](O)[C@H]1O [ATP, adenosine 5'-triphosphate]
- Km [4]: 170 µM
- Km [5]: 170 µM

B1: K16Q ArsA: ArsA with signature Lys16 (A1 half) changed to glutamine (protein, UniProt P08690 1-583, looked up, variant K16Q)
Arsenical pump-driving ATPase: MQFLQNIPPYLFFTGQGGVGKTSISCATAIRLAEQGKRVLLVSTDPASNVGQVFSQTIGITIQAIASVPGLSALEIDPQAAAQQYRARIVDPIKGVLPDDVVSSINEQLSGACTTEIAAFDEFTGLLTDASLLTRFDHIIFDTAPTGHTIRLLQLPGAWSSFIDSNPEGASCLGPMAGLEKQREQYAYAVEALSDPKRTRLVLVARLQKSTLQEVARTHLELAAIGLKNQYLVINGVLPKTEAANDTLAAAIWEREQEALANLPADLAGLPTDTLFLQPVNMVGVSALSRLLSTQPVASPSSDEYLQQRPDIPSLSALVDDIARNEHGLIMLMGKGGVGKTTMAAAIAVRLADMGFDVHLTTSDPAAHLSMTLNGSLNNLQVSRIDPHEETERYRQHVLETKGKELDEAGKRLLEEDLRSPCTEEIAVFQAFSRVIREAGKRFVVMDTAPTGHTLLLLDATGAYHREIAKKMGEKGHFTTPMMLLQDPERTKVLLVTLPETTPVLEAANLQADLERAGIHPWGWIINNSLSIADTRSPLLRMRAQQELPQIESVKRQHASRVALVPVLASEPTGIDKLKQLAG
- ATPase activity relative to wild type [6]: 70%
- ATPase activity relative to wild type ([6]; listed as K16Q): approximately 70%
- EC50 ([6]; read-out: concentration of antimonite [Sb(III)] required for half-maximal activation): 20 µM
- reduction in the affinity of ATP ([6]; versus wild type): 3 fold

B2: K335Q ArsA: ArsA with signature Lys335 (A2 half) changed to glutamine (protein, UniProt P08690 1-583, looked up, variant K335Q)
Arsenical pump-driving ATPase: B1 Arsenical pump-driving ATPase with Q16K, K335Q
- ATPase activity (in words) ([6]; purified protein): inactive

B3: C113A/C422A: ArsA derivative lacking the Sb(III)-binding residues Cys113 and Cys422 (protein, UniProt P08690 1-583, looked up, variant C113A C422A)
Arsenical pump-driving ATPase: B1 Arsenical pump-driving ATPase with Q16K, C113A, C422A
- stoichiometry of Sb(III) binding [7]: only background levels

Reference: paper PMC3773367 (Biochemistry, 2010)
